Hits are enriched below; roughly 2.2% of the tested compounds scored in any of these assays.
Statin myotox sup = protects C2C12 myotubes from simvastatin toxicity; ATP luminescence, 48 h; scaled: DMSO 0, geranylgeraniol control 100; rescue of ATP level, % at 7.49 µM; 0.78% of 330,000 active; AID 602340;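 active means mean ATP rescue above about 67%, or every replicate alone reaching that limit, limit read from the data, passing the limit was not always enough; inconclusive means no clear call, values can overlap the other calls; inactive means mean under the limit and some replicate under it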;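 further: myotubes were challenged with 10 µM simvastatin during compound exposure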
E-selectin induc = induces E-selectin expression in human endothelial cells | P16581 | HUVEC E-selectin immunofluorescence imaging; normalized: neutral wells 0, TNF-alpha wells 100 | activation, % at 7.58 µM | 0.37% of 260,000 active | AID 686992;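 active means mean E-selectin-positive cell signal at least 10% of the positive control, reached in at least 60% of replicates, without over 20% cell loss; inconclusive means no rule given, readout overlaps actives, possibly toxicity-flagged; inactive means the rest, including those meeting only one limit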
Target sequence (P16581 whole entry, looked up): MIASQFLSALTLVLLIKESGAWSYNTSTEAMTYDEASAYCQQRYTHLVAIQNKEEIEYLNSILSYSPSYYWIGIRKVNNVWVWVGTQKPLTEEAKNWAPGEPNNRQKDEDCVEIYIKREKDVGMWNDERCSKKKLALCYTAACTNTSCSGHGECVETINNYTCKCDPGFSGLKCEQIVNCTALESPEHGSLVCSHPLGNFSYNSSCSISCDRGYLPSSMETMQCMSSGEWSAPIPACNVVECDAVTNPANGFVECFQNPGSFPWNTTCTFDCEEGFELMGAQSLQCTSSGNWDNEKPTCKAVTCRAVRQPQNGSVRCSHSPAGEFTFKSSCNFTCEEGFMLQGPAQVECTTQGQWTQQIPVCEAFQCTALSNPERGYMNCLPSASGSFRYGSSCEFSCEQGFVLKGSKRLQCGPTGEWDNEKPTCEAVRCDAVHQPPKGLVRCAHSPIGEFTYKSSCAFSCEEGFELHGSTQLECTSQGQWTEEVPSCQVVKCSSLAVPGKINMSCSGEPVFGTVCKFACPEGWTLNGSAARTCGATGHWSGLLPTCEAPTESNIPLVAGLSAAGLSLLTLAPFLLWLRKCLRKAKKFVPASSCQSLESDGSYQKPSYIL
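Assay system: HUVEC primary endothelial cells. Input: 3,000 HUVEC seeded per well. Doses: one compound dose added by pin transfer. Read-out basis: % PE-positive cells. Benchmarks: TNF-alpha high, DMSO low. Detection: immunofluorescence imaging. Buffer or medium: EGM-2, gelatin.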
DENV2 CPE rescue = protects cells from dengue virus 2 cytopathic effect; DENV2-infected cells, cytopathic effect rescue, plate reader; CPE inhibition, % at 9.99 µM; 1.7% of 350,000 active; in the data active means CPE inhibition above about 20%, passing the limit was not always enough; inconclusive means no clear call, values can overlap the other calls; tested in BHK-21 cells
Of the large screens only hits and unclear results are named; the others gave an inactive call.

COc1ccc(CN(C)C[C@H]2Oc3ccc(NC(=O)Nc4ccc(F)cc4)cc3CC(=O)N([C@@H](C)CO)C[C@H]2C)cc1	none (no result: E-selectin induc)
Cc1ccc(S(=O)(=O)NCc2ccccc2)cc1C(=O)N1CCCCC1	none
Cc1ccc(S(=O)(=O)Nc2ccc(O)c3ncccc23)cc1	DENV2 CPE rescue 107 (no result: E-selectin induc)
C=CC1c2cc(O)c(OC)cc2CCN1Cc1sc2ccccc2c1Cl (centres undefined)	none (no result: Statin myotox sup, E-selectin induc)
COc1ccc(S(=O)(=O)N[C@H]2C=C[C@H](CC(=O)NCCc3ccccc3)O[C@H]2CO)cc1	none
Cc1ccc(S(=O)(=O)N(C)c2ccc(C(=O)O)cc2)cc1	Statin myotox sup 125 (no result: E-selectin induc, DENV2 CPE rescue)
Cc1noc(C)c1NC(=O)N(C)C[C@H]1Oc2c(NC(=O)Nc3ccc4c(c3)OCO4)cccc2C(=O)N([C@@H](C)CO)C[C@H]1C	none
C[C@@H]1CN([C@H](C)CO)C(=O)c2cc(NS(=O)(=O)c3cn(C)cn3)ccc2O[C@@H]1CN(C)Cc1ccncc1	none
CN1C(=O)c2cc(NC(=O)Nc3ccc(F)cc3)ccc2OC[C@H]2O[C@@H](CC(=O)NC3CCC3)CC[C@H]21	none
Cc1noc(C)c1NC(=O)N(C)C[C@@H]1Oc2ccc(NC(=O)C3CCCCC3)cc2CC(=O)N([C@@H](C)CO)C[C@@H]1C	DENV2 CPE rescue 30.9
CCCNC(=O)Nc1ccc2c(c1)OC[C@H](C)N(Cc1ccc(-c3ccccn3)cc1)C[C@@H](C)[C@H](OC)CN(C)C2=O	DENV2 CPE rescue 25
COc1ccc(-c2cc(C3CC3)nc3sc(C#N)c(N)c23)cc1	Statin myotox sup 76.8 (no result: E-selectin induc, DENV2 CPE rescue)
CCOc1nnc(C)c2c(C)n(-c3ccc(Cl)cc3)nc12	Statin myotox sup 118.8 (no result: E-selectin induc, DENV2 CPE rescue)
COc1ccc(NC(=O)Nc2ccc3c(c2)C(=O)N([C@H](C)CO)C[C@H](C)[C@H](CN(C)Cc2ccccc2)O3)cc1	none
COc1ccc(S(=O)(=O)N(C)C[C@@H]2OCCCC[C@@H](C)Oc3ccc(NS(=O)(=O)c4ccc(F)cc4)cc3C(=O)N([C@@H](C)CO)C[C@H]2C)cc1	none
Cc1ccc(C(=O)c2c3ccc([N+](=O)[O-])cc3[n+]([O-])n2CCCC(N)=O)cc1	DENV2 CPE rescue 69.9
CC(C)n1cc(CN2CCCC(CNS(=O)(=O)c3cccc4cccnc34)C2)cn1 (centres undefined)	DENV2 CPE rescue 22.5
C[C@@H]1CN([C@H](C)CO)C(=O)c2cc(NC(=O)Nc3ccc(F)cc3)ccc2O[C@H]1CN(C)Cc1ccncc1	DENV2 CPE rescue 36.9
N#C[C@H]1[C@@H](c2ccccc2C2=CCCCC2)[C@H](CO)N1S(=O)(=O)c1ccccc1	none (no result: Statin myotox sup)
CN1C(=O)c2cc(NC(=O)NCc3ccccc3)ccc2OC[C@H]2O[C@H](CC(=O)O)CC[C@H]21	none
O=C(N[C@H]1CC[C@H](CCNC(=O)C2CCCCC2)O[C@H]1CO)c1ccccn1	none
C[C@@H]1CN([C@@H](C)CO)C(=O)Cc2cc(NC(=O)CCC(F)(F)F)ccc2O[C@H]1CN(C)Cc1ccncc1	none (no result: DENV2 CPE rescue)
O=C(Nc1ccc(Cl)cc1)N[C@@H]1CC[C@@H](CCn2cc(Cc3ccccc3)nn2)O[C@@H]1CO	none
COc1ccc(S(=O)(=O)Nc2ccc3c(c2)CC(=O)N([C@@H](C)CO)C[C@H](C)[C@H](CN(C)Cc2ccc4c(c2)OCO4)O3)cc1	DENV2 CPE rescue 28.2
Cn1cc(CN2CCCC(CNS(=O)(=O)c3cccc4cccnc34)C2)cn1 (centres undefined)	none (no result: Statin myotox sup)
O=C(C[C@@H]1C=C[C@H](NC(=O)CC2CC2)[C@H](CO)O1)NCc1ccc(-c2ccccc2)cc1	DENV2 CPE rescue inconclusive
COc1ccc(NC(=O)C2CCC(CNS(=O)(=O)c3cccs3)CC2)cc1 (centres undefined)	none (no result: Statin myotox sup, E-selectin induc)
C[C@@H]1CCCCO[C@H](CN(C)S(=O)(=O)c2cn(C)cn2)[C@H](C)CN([C@@H](C)CO)C(=O)c2cc(NC(=O)CCCN(C)C)ccc2O1	none (no result: Statin myotox sup)
N#C[C@H]1[C@@H](c2ccccc2C2=CCCC2)[C@H](CO)N1C(=O)C1CCCC1	DENV2 CPE rescue 41 (no result: Statin myotox sup)
CO[C@H](CN(C)Cc1ccc2c(c1)OCO2)[C@@H](C)CN(C(=O)Nc1ccc(F)cc1)[C@@H](C)CO	none
CO[C@H]1CN(C)C(=O)c2cc(NS(C)(=O)=O)ccc2OC[C@H](C)N(C(=O)C2CCCCC2)C[C@H]1C	none
O=C(NC1CCCC1)C(c1ccco1)N1CCN(c2c(Cl)cncc2Cl)CC1 (centres undefined)	DENV2 CPE rescue 24 (no result: Statin myotox sup)
O=C(Nc1ccc2nc(-c3cccnc3)[nH]c2c1)C12CC3CC(CC(C3)C1)C2	Statin myotox sup 75.5 (no result: E-selectin induc, DENV2 CPE rescue)
CC(C)Oc1ccc(C(=O)OC(C)C(=O)NC2CCCCC2C)cc1 (centres undefined)	none
CC(C)(C)C(=O)c1cn(CC(=O)O)c2ccccc12	none (no result: Statin myotox sup, E-selectin induc)
CN1c2ccc(-c3ccc(F)cc3)cc2[C@H]2[C@H](CCN2C(=O)c2cccnc2)[C@@H]1CO	none
CS(=O)(=O)Nc1ccc2c(c1)[C@@H]1C[C@@H](CC(=O)NCCc3ccccc3)O[C@H](CO)[C@@H]1O2	none
COc1ccc(C(=O)OCc2cc(C)ccc2C)cc1S(=O)(=O)N1CCCC1	none (no result: DENV2 CPE rescue)
COc1ccc(S(=O)(=O)N(C)C[C@@H]2Oc3ccc(NC(=O)Nc4ccc5c(c4)OCO5)cc3CC(=O)N([C@H](C)CO)C[C@H]2C)cc1	none
COc1ccccc1-c1cnc2c(c1)C(=O)N([C@H](C)CO)C[C@H](C)[C@H](CN(C)Cc1ccc(C(=O)O)cc1)O2	none
COCCNC(=O)C[C@H]1C[C@@H]2c3cc(NC(=O)Nc4ccc(OC)cc4)ccc3O[C@@H]2[C@H](CO)O1	DENV2 CPE rescue inconclusive
Cc1cc(NC(=O)c2ccc(N3C(=O)C4C5C=CC(C5)C4C3=O)cc2)no1 (centres undefined)	none (no result: Statin myotox sup, E-selectin induc)
CC(=O)NC[C@H]1[C@H](c2ccc(-c3ccccc3F)cc2)[C@@H](CO)N1C(=O)C1CC1	DENV2 CPE rescue 81.3
CN(C)CC#Cc1ccc([C@H]2[C@@H](CO)N3C(=O)CN(C(=O)c4ccccc4)C[C@H]23)cc1	none (no result: Statin myotox sup)
CN(C)CC#Cc1ccc([C@@H]2[C@H](CO)N3CCCCN(C(=O)C4CCCC4)C[C@@H]23)cc1	none (no result: Statin myotox sup, E-selectin induc)
O=C(NC[C@@H]1CC[C@@H]2[C@@H](CN2S(=O)(=O)c2ccccc2)O1)NC1CCCCC1	none (no result: Statin myotox sup, E-selectin induc)
COc1cccc(-c2ccc3c(c2)O[C@@H](CN(C)C(=O)c2ccccc2F)[C@@H](C)CN([C@@H](C)CO)S3(=O)=O)c1	none (no result: E-selectin induc)
CCCNC(=O)[C@H]1[C@H](CO)[C@H]2Cn3c(ccc(-c4ccccc4F)c3=O)[C@@H]1N2CC1CC1	none
COc1ccc(/C=N/NC(=O)c2ccc(CN3C(=O)c4cccc5cccc3c45)cc2)cc1O	none (no result: Statin myotox sup, E-selectin induc)
CO[C@H]1CN(C)C(=O)c2ccc(NC(=O)C3CCOCC3)cc2OC[C@H](C)N(Cc2cccnc2)C[C@@H]1C	none (no result: Statin myotox sup)
C[C@@H](NC(=O)[C@H]1[C@H](CO)[C@H]2Cn3c(cccc3=O)[C@@H]1N2Cc1ccncc1)c1ccccc1	none
COCCn1c(SCC(=O)Nc2ccc3c(c2)OCCO3)nnc1C(C)C	DENV2 CPE rescue 21.7
COc1ccc(OC)c(S(=O)(=O)Nc2ccccc2O)c1	none (no result: Statin myotox sup)
